In ChEMBL document CHEMBL3352487, “Synthesis, antibacterial activity, and biological evaluation of formyl hydroxyamino derivatives as novel potent peptide deformylase inhibitors against drug-resistant bacteria” (Eur J Med Chem, 2014):
Converted amounts (≈) assume the structure as drawn.

How the values were obtained:
Format in all cases: functional
Escherichia coli [1] = assay: Antimicrobial activity against Escherichia coli isolate 1 after 24 hrs by broth microdilution method; details: isolate 1, 24 h
Summary of the method: (§1)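 Broth microdilution following NCCLS M7-A4; ATCC strains and clinical isolates from a provincial hospital.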

Staphylococcus aureus [2] = assay: Antimicrobial activity against Staphylococcus aureus after 24 hrs by broth microdilution method; summary of the method: as §1
Staphylococcus aureus [3] = assay: Antimicrobial activity against methicillin-resistant Staphylococcus aureus after 24 hrs by broth microdilution method
Summary of the method: (§2)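 Broth microdilution following NCCLS M7-A4, using ATCC strains and clinical isolates from a provincial hospital.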

[4] = tested on: Staphylococcus epidermidis; assay: Antimicrobial activity against Staphylococcus epidermidis after 24 hrs by broth microdilution method; summary of the method: as §1
Escherichia coli [5] = assay: Antimicrobial activity against Escherichia coli isolate 2 after 24 hrs by broth microdilution method; details: isolate 2, 24 h; summary of the method: as §1
Staphylococcus aureus [6] = assay: Antimicrobial activity against methicillin-susceptible Staphylococcus aureus after 24 hrs by broth microdilution method; summary of the method: as §1
Streptococcus pneumoniae = assay: Antimicrobial activity against penicillin-resistant Streptococcus pneumoniae after 24 hrs by broth microdilution method; summary of the method: as §2
Moraxella catarrhalis = assay: Antimicrobial activity against Moraxella catarrhalis after 24 hrs by broth microdilution method; summary of the method: as §1
[7] = tested on: Staphylococcus epidermidis; assay: Antimicrobial activity against methicillin-resistant Staphylococcus epidermidis after 24 hrs by broth microdilution method; summary of the method: as §2
[8] = tested on: Staphylococcus epidermidis; assay: Antimicrobial activity against methicillin-susceptible Staphylococcus epidermidis after 24 hrs by broth microdilution method; summary of the method: as §1
Enterococcus faecalis = assay: Antimicrobial activity against Enterococcus faecalis after 24 hrs by broth microdilution method; summary of the method: as §1

Compound `CCCC[C@H](CN(O)C=O)C(=O)N1CC=C[C@H]1C(=O)Nc1ccc(F)cc1` has an MIC (Escherichia coli [1]) greater than 64 µg/mL, an MIC (Staphylococcus aureus [2]) of 2 µg/mL (≈ 5.3 µM) and an MIC (Staphylococcus aureus [3]) of 1 µg/mL (≈ 2.65 µM). It also gave an MIC [4] of 4 µg/mL (≈ 10.6 µM), an MIC (Escherichia coli [5]) of 64 µg/mL (≈ 170 µM) and an MIC (Staphylococcus aureus [6]) of 2 µg/mL (≈ 5.3 µM).
Compound `CCCC[C@H](CN(O)C=O)C(=O)N1CC=C[C@H]1C(=O)Nc1ccccc1Cl` has an MIC (Escherichia coli [1]) greater than 64 µg/mL, an MIC (Staphylococcus aureus [2]) of 0.5 µg/mL (≈ 1.27 µM) and an MIC (Staphylococcus aureus [3]) of 0.25 µg/mL (≈ 0.635 µM). It also gave an MIC [4] of 1 µg/mL (≈ 2.54 µM), an MIC (Escherichia coli [5]) of 64 µg/mL (≈ 162 µM) and an MIC (Staphylococcus aureus [6]) of 2 µg/mL (≈ 5.08 µM).
`CCCC[C@H](CN(O)C=O)C(=O)N1C[C@@H](C)C[C@H]1C(=O)Nc1ccc(F)c[n+]1[O-]` gave an MIC (Streptococcus pneumoniae) of 0.03 µg/mL (≈ 0.0731 µM), an MIC (Staphylococcus aureus [2]) of 0.25 µg/mL (≈ 0.609 µM) and an MIC (Staphylococcus aureus [3]) of 0.25 µg/mL (≈ 0.609 µM). The MIC (Moraxella catarrhalis) was 0.03 µg/mL (≈ 0.0731 µM), the MIC (Staphylococcus aureus [6]) was 0.25 µg/mL (≈ 0.609 µM) and the MIC [7] was 0.5 µg/mL (≈ 1.22 µM). For the same compound, the MIC [8] was 0.0625 µg/mL (≈ 0.152 µM) and the MIC (Enterococcus faecalis) was 4 µg/mL (≈ 9.75 µM).
Compound `C=C1C[C@@H](C(=O)Nc2ccccc2)N(C(=O)[C@H](CCCC)CN(O)C=O)C1` has an MIC (Escherichia coli [1]) of 64 µg/mL (≈ 171 µM), an MIC (Staphylococcus aureus [2]) of 1 µg/mL (≈ 2.68 µM) and an MIC (Staphylococcus aureus [3]) of 0.5 µg/mL (≈ 1.34 µM). The MIC [4] was 1 µg/mL (≈ 2.68 µM), the MIC (Escherichia coli [5]) was greater than 64 µg/mL and the MIC (Staphylococcus aureus [6]) was 4 µg/mL (≈ 10.7 µM).
Work on `O=CN(O)C[C@@H](CC1CCCC1)C(=O)N1CC=C[C@H]1C(=O)N1CCOCC1` yielded an MIC (Escherichia coli [1]) greater than 64 µg/mL, an MIC (Staphylococcus aureus [2]) of 64 µg/mL (≈ 169 µM) and an MIC (Staphylococcus aureus [3]) of 32 µg/mL (≈ 84.3 µM). For the same compound, the MIC [4] was 64 µg/mL (≈ 169 µM), the MIC (Escherichia coli [5]) was greater than 64 µg/mL and the MIC (Staphylococcus aureus [6]) was 64 µg/mL (≈ 169 µM).
Compound `O=CN(O)C[C@@H](CC1CCCC1)C(=O)N1C[C@@H](F)C[C@H]1C(=O)Nc1ccc(F)c[n+]1[O-]` has an MIC (Streptococcus pneumoniae) of 0.03 µg/mL (≈ 0.0681 µM), an MIC (Staphylococcus aureus [2]) of 2 µg/mL (≈ 4.54 µM) and an MIC (Staphylococcus aureus [3]) of 2 µg/mL (≈ 4.54 µM). The MIC (Moraxella catarrhalis) was 0.25 µg/mL (≈ 0.568 µM), the MIC (Staphylococcus aureus [6]) was 0.5 µg/mL (≈ 1.14 µM) and the MIC [7] was 4 µg/mL (≈ 9.08 µM). For the same compound, the MIC [8] was 0.25 µg/mL (≈ 0.568 µM) and the MIC (Enterococcus faecalis) was 8 µg/mL (≈ 18.2 µM).
In the case of `CCCC[C@H](CN(O)C=O)C(=O)N1CC=C[C@H]1C(=O)N[C@@H](C)c1ccccc1`, the MIC (Escherichia coli [1]) is reported as greater than 64 µg/mL, the MIC (Staphylococcus aureus [2]) is reported as 4 µg/mL (≈ 10.3 µM) and the MIC (Staphylococcus aureus [3]) is reported as 8 µg/mL (≈ 20.6 µM). The MIC [4] was 8 µg/mL (≈ 20.6 µM), the MIC (Escherichia coli [5]) was greater than 64 µg/mL and the MIC (Staphylococcus aureus [6]) was 16 µg/mL (≈ 41.3 µM).
`CCCC[C@H](CN(O)C=O)C(=O)N1CC=C[C@H]1C(=O)Nc1ccc(OC)cc1` was tested, and the MIC (Escherichia coli [1]) was greater than 64 µg/mL, the MIC (Staphylococcus aureus [2]) was 0.5 µg/mL (≈ 1.28 µM) and the MIC (Staphylococcus aureus [3]) was 1 µg/mL (≈ 2.57 µM). The MIC [4] was 2 µg/mL (≈ 5.14 µM), the MIC (Escherichia coli [5]) was greater than 64 µg/mL and the MIC (Staphylococcus aureus [6]) was 2 µg/mL (≈ 5.14 µM).
Work on `CCCC[C@H](CN(O)C=O)C(=O)N1CC=C[C@H]1C(=O)Nc1ccc([N+](=O)[O-])cc1` yielded an MIC (Escherichia coli [1]) greater than 64 µg/mL, an MIC (Staphylococcus aureus [2]) of 0.5 µg/mL (≈ 1.24 µM) and an MIC (Staphylococcus aureus [3]) of 0.5 µg/mL (≈ 1.24 µM). It also gave an MIC [4] of 0.5 µg/mL (≈ 1.24 µM), an MIC (Escherichia coli [5]) of 32 µg/mL (≈ 79.1 µM) and an MIC (Staphylococcus aureus [6]) of 2 µg/mL (≈ 4.95 µM).
`Cc1cnc(NC(=O)[C@@H]2C[C@H]3CCCC[C@@H]3N2C(=O)[C@H](CC2CCCC2)CN(O)C=O)s1` showed an MIC (Streptococcus pneumoniae) of 0.03 µg/mL (≈ 0.0648 µM), an MIC (Staphylococcus aureus [2]) of 4 µg/mL (≈ 8.65 µM) and an MIC (Staphylococcus aureus [3]) of 4 µg/mL (≈ 8.65 µM). The MIC (Moraxella catarrhalis) was 0.5 µg/mL (≈ 1.08 µM), the MIC (Staphylococcus aureus [6]) was 4 µg/mL (≈ 8.65 µM) and the MIC [7] was 8 µg/mL (≈ 17.3 µM). For the same compound, the MIC [8] was 0.5 µg/mL (≈ 1.08 µM) and the MIC (Enterococcus faecalis) was greater than 16 µg/mL.
Work on `CN[C@H](CC(C)C)C(=O)N[C@H]1C(=O)N[C@@H](CC(N)=O)C(=O)N[C@H]2C(=O)N[C@H]3C(=O)N[C@H](C(=O)N[C@H](C(=O)O)c4cc(O)cc(O)c4-c4cc3ccc4O)[C@H](O)c3ccc(c(Cl)c3)Oc3cc2cc(c3O[C@@H]2O[C@H](CO)[C@@H](O)[C@H](O)[C@H]2O[C@H]2C[C@](C)(N)[C@H](O)[C@H](C)O2)Oc2ccc(cc2Cl)[C@H]1O` [VANCOMYCIN] yielded an MIC (Escherichia coli [1]) greater than 64 µg/mL and an MIC (Escherichia coli [5]) greater than 64 µg/mL.
Work on `CCCC[C@H](CN(O)C=O)C(=O)N1C[C@@H](F)C[C@H]1C(=O)Nc1ncc(C)s1` yielded an MIC (Streptococcus pneumoniae) of 0.06 µg/mL (≈ 0.15 µM), an MIC (Staphylococcus aureus [2]) of 8 µg/mL (≈ 20 µM) and an MIC (Staphylococcus aureus [3]) of 8 µg/mL (≈ 20 µM). It also gave an MIC (Moraxella catarrhalis) of 0.25 µg/mL (≈ 0.624 µM), an MIC (Staphylococcus aureus [6]) of 8 µg/mL (≈ 20 µM) and an MIC [7] of 8 µg/mL (≈ 20 µM). It also gave an MIC [8] of 4 µg/mL (≈ 9.99 µM) and an MIC (Enterococcus faecalis) greater than 16 µg/mL.
`C=C1C[C@@H](C(=O)N2CCOCC2)N(C(=O)[C@H](CCCC)CN(O)C=O)C1` was tested, and the MIC (Escherichia coli [1]) was greater than 64 µg/mL, the MIC (Staphylococcus aureus [2]) was 4 µg/mL (≈ 10.9 µM) and the MIC (Staphylococcus aureus [3]) was 4 µg/mL (≈ 10.9 µM). The MIC [4] was 8 µg/mL (≈ 21.8 µM), the MIC (Escherichia coli [5]) was greater than 64 µg/mL and the MIC (Staphylococcus aureus [6]) was 64 µg/mL (≈ 174 µM).
Work on `CCCC[C@H](CN(O)C=O)C(=O)N1CC=C[C@H]1C(=O)Nc1ccccc1Br` yielded an MIC (Escherichia coli [1]) greater than 64 µg/mL, an MIC (Staphylococcus aureus [2]) of 32 µg/mL (≈ 73 µM) and an MIC (Staphylococcus aureus [3]) of 1 µg/mL (≈ 2.28 µM). It also gave an MIC [4] of 8 µg/mL (≈ 18.3 µM), an MIC (Escherichia coli [5]) greater than 64 µg/mL and an MIC (Staphylococcus aureus [6]) of 4 µg/mL (≈ 9.13 µM).
`CCCC[C@H](CN(O)C=O)C(=O)N1CC=C[C@H]1C(=O)Nc1cccc(Br)c1` gave an MIC (Escherichia coli [1]) of 64 µg/mL (≈ 146 µM), an MIC (Staphylococcus aureus [2]) of 8 µg/mL (≈ 18.3 µM) and an MIC (Staphylococcus aureus [3]) of 0.125 µg/mL (≈ 0.285 µM). For the same compound, the MIC [4] was 1 µg/mL (≈ 2.28 µM), the MIC (Escherichia coli [5]) was 16 µg/mL (≈ 36.5 µM) and the MIC (Staphylococcus aureus [6]) was 1 µg/mL (≈ 2.28 µM).
With `CCCC[C@H](CN(O)C=O)C(=O)N1CC=C[C@H]1C(=O)Nc1nnc(C(F)(F)F)s1` the MIC (Escherichia coli [1]) was greater than 64 µg/mL, the MIC (Staphylococcus aureus [2]) was 32 µg/mL (≈ 73.5 µM) and the MIC (Staphylococcus aureus [3]) was 8 µg/mL (≈ 18.4 µM). The MIC [4] was 16 µg/mL (≈ 36.7 µM), the MIC (Escherichia coli [5]) was greater than 64 µg/mL and the MIC (Staphylococcus aureus [6]) was 16 µg/mL (≈ 36.7 µM).
Work on `CCCC[C@H](CN(O)C=O)C(=O)N1[C@H](C(=O)Nc2ccc(C)cn2)C[C@H]2CCCC[C@@H]21` yielded an MIC (Streptococcus pneumoniae) of 0.03 µg/mL (≈ 0.0697 µM), an MIC (Staphylococcus aureus [2]) of 8 µg/mL (≈ 18.6 µM) and an MIC (Staphylococcus aureus [3]) of 4 µg/mL (≈ 9.29 µM). For the same compound, the MIC (Moraxella catarrhalis) was 0.03 µg/mL (≈ 0.0697 µM), the MIC (Staphylococcus aureus [6]) was 8 µg/mL (≈ 18.6 µM) and the MIC [7] was 16 µg/mL (≈ 37.2 µM). It also gave an MIC [8] of 0.5 µg/mL (≈ 1.16 µM) and an MIC (Enterococcus faecalis) greater than 16 µg/mL.
Work on `C=C1C[C@@H](C(=O)Nc2ccc(F)c[n+]2[O-])N(C(=O)[C@H](CCCC)CN(O)C=O)C1` yielded an MIC (Escherichia coli [1]) greater than 64 µg/mL, an MIC (Staphylococcus aureus [2]) of 1 µg/mL (≈ 2.45 µM) and an MIC (Staphylococcus aureus [3]) of 0.5 µg/mL (≈ 1.22 µM). For the same compound, the MIC [4] was 1 µg/mL (≈ 2.45 µM), the MIC (Escherichia coli [5]) was greater than 64 µg/mL and the MIC (Staphylococcus aureus [6]) was 4 µg/mL (≈ 9.79 µM).
`CCCC[C@H](CN(O)C=O)C(=O)N1CC=C[C@H]1C(=O)Nc1ccc(Cl)cc1` was tested, and the MIC (Escherichia coli [1]) was greater than 64 µg/mL, the MIC (Staphylococcus aureus [2]) was 8 µg/mL (≈ 20.3 µM) and the MIC (Staphylococcus aureus [3]) was 1 µg/mL (≈ 2.54 µM). The MIC [4] was 4 µg/mL (≈ 10.2 µM), the MIC (Escherichia coli [5]) was greater than 64 µg/mL and the MIC (Staphylococcus aureus [6]) was 2 µg/mL (≈ 5.08 µM).
